pKi: −log10 of the molar value. Values joined by “and” are separate entries in the source; they are usually repeats but may differ in a detail not shown here. Identical values can stand only once.

Test [1] in a line: Displacement of [3H]flunitrazepam from alpha-1-beta-2-gamma-2 GABA-A receptor subunits expressed in Sf9 cell membranes. Also noted: species or system Rattus norvegicus. A digest of the protocol:
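Sf-9 membranes from cells infected with baculovirus carrying α1, β2 and γ2 cDNAs, harvested 60 h postinfection. Assay in normal saline with 6 nM [3H]flunitrazepam, 50 µg membrane protein and six test concentrations; 60 min at 4 °C; glass-fiber filtration, four cold washes, scintillation counting.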

For test [2], the species on record is Rattus norvegicus. Briefly: Chloride ion influx in rat cerebrocortical membranes. Format: functional.
For test [3], the target named is GABA-A receptor; anion channel. Description: Displacement of [3H]- flunitrazepam from rat GABA-A benzodiazepine receptor. The class given is protein-complex assay.
Test [4] is described as follows: Displacement of [3H]-Ro- 15-4513 from alpha-1-beta-2-gamma-2 GABA-A receptor subunits expressed in Sf9 cell membranes. Also on record: species or system Rattus norvegicus.
Test [5] concerns Rattus norvegicus. Description: The compound was tested for antagonistic activity against metrazole induced convulsions in rats, after ip administration. The class given is functional.
The target in test [6] is T1, GABA-A receptor; anion channel (Rattus norvegicus) (UniProt O09028+P15431+P18506+P18508+P19969+P20236+P23574+P23576+P28471+P28473+P30191+P62813+P63079+P63138+Q91ZM7+Q9ES14). Briefly: Shift in the affinity of [35S]TBPS for the chloride channel of GABAA receptor complex in the presence and absence of compound. The class given is protein-complex assay.
The target in test [7] is GABA A receptor alpha-6/beta-2/gamma-2 (Homo sapiens, UniProt P18507+P47870+Q16445). Description: Displacement of [3H]-Ro- 15-4513 from alpha-6-beta-2-gamma-2 GABA-A receptor subunits expressed in Sf9 cell membranes. A digest of the protocol:
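Sf-9 cells infected with baculovirus carrying α6, β2 and γ2 cDNAs, harvested 60 h postinfection; membranes stored at -80 °C in 300 mM sucrose, 5 mM Tris/HCl pH 7.5, 20% glycerol. 50 µg membrane protein with 6 nM [3H]Ro 15-4513 and six test concentrations in normal saline, 60 min at 4 °C; filtered, washed, scintillation counted.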
In general terms: Displacement assays read how much labelled ligand stays bound in the presence of the test substance.

Test [8] has as its system Rattus norvegicus. Description: The compound was tested for antagonistic activity against metrazole induced convulsions in rats after ip administration. The class given is functional.
For test [9], the target named is T1, GABA-A receptor; anion channel (Rattus norvegicus). Briefly: Inhibition of [35S]TBPS binding to GABA-A receptor complex. The class given is protein-complex assay.

Chain of GABA A receptor alpha-6/beta-2/gamma-2 (P47870 whole entry): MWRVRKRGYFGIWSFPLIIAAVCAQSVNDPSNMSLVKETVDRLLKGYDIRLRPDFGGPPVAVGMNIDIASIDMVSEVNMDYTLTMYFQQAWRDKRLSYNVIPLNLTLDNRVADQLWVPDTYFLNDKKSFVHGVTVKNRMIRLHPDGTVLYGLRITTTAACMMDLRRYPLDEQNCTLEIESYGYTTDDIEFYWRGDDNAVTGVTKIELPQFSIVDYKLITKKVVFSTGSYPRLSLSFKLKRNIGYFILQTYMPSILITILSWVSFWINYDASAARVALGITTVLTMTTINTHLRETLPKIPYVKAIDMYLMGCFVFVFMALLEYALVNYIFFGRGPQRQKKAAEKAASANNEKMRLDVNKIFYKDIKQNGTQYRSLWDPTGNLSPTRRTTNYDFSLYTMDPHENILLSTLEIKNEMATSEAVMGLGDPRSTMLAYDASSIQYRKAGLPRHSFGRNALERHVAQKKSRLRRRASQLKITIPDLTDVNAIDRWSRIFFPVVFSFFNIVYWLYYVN
Chain of GABA A receptor alpha-6/beta-2/gamma-2 (P18507 whole entry): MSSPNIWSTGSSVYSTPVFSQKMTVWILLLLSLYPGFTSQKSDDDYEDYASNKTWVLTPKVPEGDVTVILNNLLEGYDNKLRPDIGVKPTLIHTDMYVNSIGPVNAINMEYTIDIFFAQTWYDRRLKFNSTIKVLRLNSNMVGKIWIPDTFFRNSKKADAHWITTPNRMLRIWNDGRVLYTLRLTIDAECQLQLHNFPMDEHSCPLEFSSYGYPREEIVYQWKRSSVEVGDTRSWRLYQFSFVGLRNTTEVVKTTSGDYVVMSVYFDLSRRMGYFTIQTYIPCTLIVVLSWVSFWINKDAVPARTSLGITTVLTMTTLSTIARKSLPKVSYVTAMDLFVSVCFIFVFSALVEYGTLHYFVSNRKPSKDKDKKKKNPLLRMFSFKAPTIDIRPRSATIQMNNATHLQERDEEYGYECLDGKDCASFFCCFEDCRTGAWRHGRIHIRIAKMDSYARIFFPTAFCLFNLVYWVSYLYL
Chain of GABA A receptor alpha-6/beta-2/gamma-2 (Q16445 whole entry): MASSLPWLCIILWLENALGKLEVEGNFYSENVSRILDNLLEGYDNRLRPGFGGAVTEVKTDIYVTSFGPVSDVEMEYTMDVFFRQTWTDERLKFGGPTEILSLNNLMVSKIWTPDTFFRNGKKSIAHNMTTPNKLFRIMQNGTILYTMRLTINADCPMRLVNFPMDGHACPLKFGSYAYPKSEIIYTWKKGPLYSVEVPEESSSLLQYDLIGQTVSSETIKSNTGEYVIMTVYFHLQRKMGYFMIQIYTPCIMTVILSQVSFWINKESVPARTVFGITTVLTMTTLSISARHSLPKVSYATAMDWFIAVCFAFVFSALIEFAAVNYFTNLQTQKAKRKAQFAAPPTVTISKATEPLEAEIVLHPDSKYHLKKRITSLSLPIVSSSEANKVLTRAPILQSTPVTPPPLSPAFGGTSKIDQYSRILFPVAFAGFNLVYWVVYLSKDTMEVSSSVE

For the compound `O=C(c1ccccc1)N1Cc2c(-c3noc(C4CC4)n3)ncn2-c2cccc(F)c21`, the pKi in [1] was 9.52; in [3], 9.11; in test [4], 6.17. The compound further came in with a Chlorine uptake in the test listed under Rattus norvegicus [2] of 0.9. The ED50 in the test on Rattus norvegicus [5] came to 25 mg/kg. Besides, the TBPS shift in test [6] was 0.87.

As for `CC(=O)N1Cc2c(-c3noc(C4CC4)n3)ncn2-c2cccc(F)c21`, the pKi in test [1] is 9.10; in test [4] it was 6.97.

In turn, `CN1C(=O)CN=C(c2ccccc2)c2cc(Cl)ccc21` [DIAZEPAM] showed a pKi in test [7] of less than 5.15. In addition, in the test filed under Rattus norvegicus [2], the Chlorine uptake was found to be 1. Besides, in the test with Rattus norvegicus [5], the ED50 came out at 0.5 mg/kg.

In turn, `CC(C)(C)OC(=O)c1ncn2c1CN(C(=O)OC(C)(C)C)c1ccccc1-2` gave a Chlorine uptake in the test filed under Rattus norvegicus [2] of 0.14. The compound further gave a pKi in test [3] of 8.29. Further, the TBPS shift in test [6] was 0.45.

Regarding `Cc1ccc(-c2nc3ccc(C)cn3c2CC(=O)N(C)C)cc1` [ZOLPIDEM], the ED50 in the test with Rattus norvegicus [8] amounted to 4.4 mg/kg.

With `CCOC(=O)c1ncn2c1CN(C)C(=O)c1cc(N=[N+]=[N-])ccc1-2` [Ro-154513], the pKi is 7.82 in test [1] and 8.27 in [7].

For `CC(C)(C)OC(=O)c1ncn2c1C1CCC(=O)N1c1ccccc1-2` (stereo not given), the pKi in test [1] is 9.40; in test [3], 9.12; in test [4], 7.88. In the test on Rattus norvegicus [8], the ED50 is greater than 50 mg/kg. Further, in test [9], the TBPS shift amounted to 0.06.

On to `COC(=O)N1c2ccccc2-n2cnc(-c3noc(C4CC4)n3)c2C1(C)C`, for which the ED50 with Rattus norvegicus [8] is greater than 50 mg/kg. Moreover, the Chlorine uptake in the test filed under Rattus norvegicus [2] is 1.18 and 0.4. In [3], this compound had a pKi of 8.17. Besides, the TBPS shift in [6] was 1.04 and 0.8.

Consider `O=C(c1ccccc1)N1Cc2c(-c3noc(C4CC4)n3)ncn2-c2ccccc21`, for which the pKi in test [1] was 9.52; in test [3], 8.37; in test [4], 5.94. Moreover, in test [6], the TBPS shift was 0.5.

As for `CC(=O)N1Cc2c(-c3nc(C4CC4)no3)ncn2-c2ccccc21`, in the test on Rattus norvegicus [8], the ED50 worked out at 42 mg/kg. Also, the Chlorine uptake in the test listed under Rattus norvegicus [2] stood at 0.6. In test [3], this compound showed a pKi of 8.18. Also, the TBPS shift in [6] was 0.7.

In the test with Rattus norvegicus [8], `CC(=O)N1c2ccccc2-n2cnc(-c3noc(C4CC4)n3)c2C1(C)C` showed an ED50 of 30 mg/kg. In test [3], this compound had a pKi of 8.32. Further, the TBPS shift in test [6] came to 0.7.

Compound `CC(C)(C)OC(=O)N1Cc2c(-c3noc(C4CC4)n3)ncn2-c2ccccc21` yielded an ED50 in the test with Rattus norvegicus [8] of 0.06 mg/kg. In addition, in test [3], the pKi is 8.72. The TBPS shift in test [6] worked out at 2.9.

`CC(=O)N1Cc2c(C(=O)OC(C)(C)C)ncn2-c2ccccc21`: in the test listed under Rattus norvegicus [2], the Chlorine uptake worked out at 0. The TBPS shift in [6] is -0.06.

Compound `O=C1CC[C@H]2c3c(-c4noc(C5CC5)n4)ncn3-c3ccccc3N12` showed an ED50 in the test on Rattus norvegicus [8] of 1.1 mg/kg. In [3], this compound showed a pKi of 9.21. Besides, in test [6], the TBPS shift was determined as 1.05.

Turning to `O=C1CCC2c3c(-c4noc(C5CC5)n4)ncn3-c3ccccc3N12` (stereo not given), in the test filed under Rattus norvegicus [2], the Chlorine uptake amounted to 0.29. Besides, the negative logarithm of the Ki (pKi) in test [3] was 9.06. For the same compound, in [6], the TBPS shift was found to be 1.15.

Regarding `CC(=O)N1Cc2c(-c3noc(C4CC4)n3)ncn2-c2ccc(F)cc21`, the pKi is 9.22 in [1], 9.16 in [3] and 7.09 in [4]. Also, the TBPS shift in test [6] was 1.11.

In the case of `CC(=O)N1Cc2c(-c3noc(C4CC4)n3)ncn2-c2ccccc21`, the negative logarithm of the Ki (pKi) is 8.57 in test [1], 8.82 in [3] and 6.91 in [4]. Further, the 50% effect level in the test on Rattus norvegicus [8] (ED50) was put at a dose of 35 mg/kg. Also, the TBPS shift in test [6] came out at 0.9.

`CC(C)OC(=O)N1c2ccccc2-n2cnc(-c3noc(C4CC4)n3)c2C1(C)C` came in with a median effective dose (ED50) in the test on Rattus norvegicus [8] of 3.7 mg/kg. The compound further returned a Chlorine uptake in the test listed under Rattus norvegicus [2] of 0.7. This compound had a pKi in test [3] of 8.17. Also, in test [6], the TBPS shift worked out at 1.2.

`CC(C)(C)OC(=O)c1ncn2c1CN(C(=O)c1ccccc1Cl)c1ccccc1-2` gave an ED50 in the test with Rattus norvegicus [8] greater than 50 mg/kg. Besides, the Chlorine uptake in the test listed under Rattus norvegicus [2] is -0.15. Besides, the negative logarithm of the Ki (pKi) in [3] is 8.40. Besides, in test [6], the TBPS shift was found to be 0.2.

For the compound `O=C(c1ccccc1)N1Cc2c(-c3noc(C4CC4)n3)ncn2-c2ccc(F)cc21`, the pKi in [1] is 9.40; in [3], 9.24; in test [4], less than 5.00. For the same compound, the Chlorine uptake in the test filed under Rattus norvegicus [2] turned out to be 0.67. Also, the TBPS shift in [6] turned out to be 0.98.

`O=C1OCC2c3c(-c4noc(C5CC5)n4)ncn3-c3ccccc3N12` (stereo not given): the Chlorine uptake in the test listed under Rattus norvegicus [2] turned out to be 0.5. The compound also showed a pKi in [3] of 8.62. Also, the TBPS shift in test [6] was determined as 0.96.

In the test with Rattus norvegicus [8], `O=C1CC[C@@H]2c3c(-c4noc(C5CC5)n4)ncn3-c3ccccc3N12` displayed an ED50 of 1.9 mg/kg. In [3], this compound had a pKi of 9.19. For the same compound, the TBPS shift in [6] was determined as 0.9.

Turning to `O=C(c1ccccc1Cl)N1Cc2c(-c3noc(C4CC4)n3)ncn2-c2ccccc21`, the ED50 in the test with Rattus norvegicus [8] was greater than 50 mg/kg. Further, in the test listed under Rattus norvegicus [2], the Chlorine uptake amounted to 0.28. This compound gave a pKi in test [3] of 8.85. Further, the TBPS shift in test [6] was found to be 0.

One may read the pKi as the negative decadic logarithm of the Ki, by convention in mol/L. A word on the ED50: it is the midpoint of the dose-response relation. Higher therefore signals weaker potency.
